This passage reports IC50 and inhibition results from ChEMBL document CHEMBL1139624, “Synthesis and evaluation of isatin derivatives as effective SARS coronavirus 3CL protease inhibitors” (Bioorg Med Chem Lett, 2005).

For assay [1], the target named is T1, Replicase polyprotein 1a (Severe acute respiratory syndrome-related coronavirus, UniProt P0C6U8). Kind of assay: In vitro inhibitory concentration against SARS coronavirus main protease (SARS CoV 3C-like protease).
The target in assay [2] is Replicase polyprotein 1a (Severe acute respiratory syndrome-related coronavirus) (UniProt P0C6U8). Kind of assay: In vitro percent inhibition against SARS coronavirus main protease (SARS CoV 3C-like protease) at 20 uM. The essentials:
(§1)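 FRET assay with 50 nM 3CLpro preincubated 10 min at room temperature with inhibitor at 20 μM in pH 7.5 Tris–HCl/NaCl/EDTA/DTT/β-ME buffer. Percent inhibition was taken from the initial velocity.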

Assay [3] in a line: In vitro inhibitory concentration against Trypsin (serine protease). The essentials: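 Trypsin counter-screen run with 9 nM enzyme and 200 μM substrate.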
A short description of assay [4]: In vitro inhibitory concentration against Papain (cysteine protease). Set-up: species or system Carica papaya.
Assay [5] addresses T1, Replicase polyprotein 1a. Kind of assay: In vitro inhibitory concentration SARS coronavirus main protease (SARS CoV 3C-like protease).
For assay [6], the target named is T1, Replicase polyprotein 1a. Kind of assay: In vitro inhibitory concentration against SARS coronavirus main protease (SARS CoV 3C-like protease) at 20 uM. An outline of the steps: as §1
Assay [7] addresses Replicase polyprotein 1a (Severe acute respiratory syndrome-related coronavirus) (UniProt P0C6U8). Kind of assay: In vitro percent inhibition against SARS coronavirus main protease (SARS CoV 3C-like protease). As to conditions: concentration not given here. An outline of the steps: as §1

On Replicase polyprotein 1a [1], `O=C1C(=O)N(Cc2cc3ccccc3s2)c2cccc(Cl)c21` returned an IC50 of 11.2 µM.

In the case of `O=C1C(=O)N(Cc2cc3ccccc3s2)c2c1cccc2[N+](=O)[O-]`, on Replicase polyprotein 1a [1], it took 2 µM to reach half-maximal inhibition (IC50).

`COc1ccc2c(c1)C(=O)C(=O)N2Cc1cc2ccccc2o1` had an inhibition in assay [2] of 13%.

Regarding `Nc1cccc2c1N(Cc1cc3ccccc3s1)C(=O)C2=O`, the inhibition in assay [2] turned out to be 31%.

Turning to `Cc1cc2c(c([N+](=O)[O-])c1)N(Cc1cc3ccccc3s1)C(=O)C2=O`, the inhibition in assay [2] stood at 39%.

On Replicase polyprotein 1a [1], `O=C1C(=O)N(Cc2cc3ccccc3s2)c2ccccc21` returned an IC50 of 13.1 µM.

`Cc1noc(C)c1CN1C(=O)C(=O)c2cc(C(N)=O)ccc21` had an inhibition in assay [2] of 25%.

Consider `O=C(Nc1ccc(Cl)cc1)c1ccc(CN2C(=O)C(=O)c3cc(I)ccc32)s1`, for which the IC50 against Replicase polyprotein 1a [1] is 12.6 µM.

As to `O=C1C(=O)N(Cc2cc3ccccc3s2)c2ccc(I)cc21`, the IC50 against Replicase polyprotein 1a [1] came out at 0.95 µM; in assay [3] it was 243 µM; in assay [4] it was 87.2 µM.

In the case of `O=C1C(=O)N(Cc2cc3ccccc3s2)c2ccc(F)cc21`, the midpoint of inhibition against Replicase polyprotein 1a [1], the IC50, lay at 4.82 µM. In other words, the single-digit micromolar range.

In assay [2], `CC(C)NC(=O)c1ccc(CN2C(=O)C(=O)c3cc(I)ccc32)s1` showed an inhibition of 47%.

Regarding `Cc1cc2c(c([N+](=O)[O-])c1)N(CC(=O)c1cc3ccccc3s1)C(=O)C2=O`, the inhibition in assay [2] worked out at 40%.

In the case of `Cc1noc(C)c1CN1C(=O)C(=O)c2cc(C#N)ccc21`, half-maximal inhibition on Replicase polyprotein 1a [1] (IC50) was put at 7.2 µM.

As for `O=C1C(=O)N(Cc2cc3ccccc3s2)c2c(Br)cccc21`, the IC50 in assay [3] came to 362 µM; in assay [4], 103 µM; against Replicase polyprotein 1a [5], 0.98 µM.

For the compound `COc1ccc2c(c1)C(=O)C(=O)N2Cc1cc2ccccc2s1`, the inhibition in assay [2] was 27%.

As to `O=C1C(=O)N(C/C=C/c2cc3ccccc3s2)c2ccc(I)cc21`, inhibition on Replicase polyprotein 1a [1] was half-maximal at 23.5 µM (IC50).

In turn, `Nc1ccc2c(c1)C(=O)C(=O)N2CC(=O)c1cc2ccccc2s1` displayed an inhibition in assay [2] of 40%.

In turn, `O=C1C(=O)N(CC2COc3ccccc3O2)c2ccc(I)cc21` (stereo not given) came in with a 50% inhibitory concentration (IC50) against Replicase polyprotein 1a [6] of 13.5 µM. This counts as double-digit micromolar.

The compound `O=C1C(=O)N(Cc2cc3ccccc3s2)c2c(Cl)ccc(Cl)c21` displayed an inhibition in assay [2] of 46%.

In assay [2], `O=C(NC1CCCCC1)c1ccc(CN2C(=O)C(=O)c3cc(I)ccc32)s1` displayed an inhibition of 36%.

In assay [2], `O=C(Nc1ccc(F)cc1)c1ccc(CN2C(=O)C(=O)c3cc(I)ccc32)s1` gave an inhibition of 46%.

As for `O=C1C(=O)N(Cc2cc3ccccc3o2)c2ccc([N+](=O)[O-])cc21`, in assay [2], the inhibition was determined as 24%.

`O=C1C(=O)N(Cc2cc3ccccc3o2)c2ccc(I)cc21` came in with an inhibition in assay [7] of 13%.

`O=C(Nc1ccc(F)cc1F)c1ccc(CN2C(=O)C(=O)c3cc(I)ccc32)s1` yielded an inhibition in assay [2] of 32%.

As for `O=C1C(=O)N(Cc2ccc(C(=O)N3CCCCC3)s2)c2ccc(I)cc21`, the IC50 on Replicase polyprotein 1a [1] was determined as 17.5 µM.

`O=C1C(=O)N(Cc2ccc(F)cc2Cl)c2ccc(I)cc21`: the IC50 on Replicase polyprotein 1a [1] is 9.4 µM.
